Published values pooled from the literature.
Protocols differ between the studies behind these lines.
Target: Cholecystokinin receptor type A (CCKAR, Homo sapiens, UniProt P32238)
Residues used in one study (P32238 1-428): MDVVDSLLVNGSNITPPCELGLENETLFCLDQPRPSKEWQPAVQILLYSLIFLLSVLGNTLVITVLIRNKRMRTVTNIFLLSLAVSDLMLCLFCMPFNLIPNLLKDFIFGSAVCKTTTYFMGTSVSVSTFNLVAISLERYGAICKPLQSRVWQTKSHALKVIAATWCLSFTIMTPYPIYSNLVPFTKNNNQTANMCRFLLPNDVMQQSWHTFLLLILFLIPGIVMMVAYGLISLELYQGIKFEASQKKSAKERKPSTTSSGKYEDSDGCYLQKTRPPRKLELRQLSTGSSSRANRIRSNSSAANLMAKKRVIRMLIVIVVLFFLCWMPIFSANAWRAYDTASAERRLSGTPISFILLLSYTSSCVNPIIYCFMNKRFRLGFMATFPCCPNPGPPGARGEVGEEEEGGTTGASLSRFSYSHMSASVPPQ

COc1ccc(S(=O)(=O)N2CCCCC2)cc1C — inhibition (ligand displacement, radioligand; 10 µM): < 30%
C[C@H](C(=O)N[C@H]1COc2ccccc2[C@@H]1S(C)(=O)=O)c1ccc(F)cc1 — inhibition (cell-free assay; 10 µM): -11%
O=C(Nc1cccnn1)N1CCN([C@@H]2CCOc3cc(C(F)(F)F)ccc32)CC1 — inhibition (cell-free assay; 20 µM): 20%
CN(CCN1CCC(OC(=O)Nc2ccccc2-c2ccccc2)CC1)C(=O)c1ccc(CN2CCC(C(N)=O)CC2)cc1 — inhibition (ligand displacement, radioligand; 1 µM): 2%
CCN(CC)CCCC[C@H](NC(=O)[C@H](CC(C)C)NC(=O)[C@H](C)NC(=O)[C@H](Cc1ccccc1)NC(=O)c1ccc(C(C)(C)C)cc1)C(=O)N[C@@H](CO)C(=O)OC — remaining binding (ligand displacement, radioligand; 10 µM): 67.2%
Clc1ccc2c(C3CCN(CCc4c[nH]c5ccccc45)CC3)c[nH]c2c1 — inhibition (ligand displacement, radioligand; 10 µM): 25%
c1ccc(C(NCCNC(c2ccccc2)c2ccccc2)c2ccccc2)cc1 — inhibition (cell-free assay; 10 µM): 7%
Nc1ncc(-c2nc(N3CCOCC3)nc(N3CCOCC3)n2)c(C(F)F)n1 — remaining signal (cell-free assay; 10 µM): 118%
Cc1ncc(C)n2nc(/C=C/c3nc(N4CCCC4)cc(N4CCOCC4)n3)nc12 — inhibition (ligand displacement; 10 µM): -33%
